Assay results as given in ChEMBL document CHEMBL3124835 (J Nat Prod, 2014).
Calls of active or inactive are those of the source. No cut-off for these calls is given here.

Assays:
[1] = test system: Human immunodeficiency virus 1; assay: Reactivation of latent HIV1 NL4-3-Luc expression in human naive CD4+ T cells treated 7 days post-infection measured after 48 hrs by luminescence plate reader analysis; assay type: functional, organism-based, T-cell
[2] = test system: Human immunodeficiency virus 1; assay: Reactivation of latent HIV1 NL4-3-Luc expression in human naive CD4+ T cells treated 7 days post-infection measured after 48 hrs by luminescence plate reader analysis relative to SAHA-treated control; assay type: functional; design: concentration or dose not given beside the values
Method in brief: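 Primary naive CD4+ T cells from healthy HIV-negative donor PBMCs, purified by negative selection. Activated 3 days with anti-CD3/CD28 beads (1 bead:2 cells), anti-IL-4, anti-IL-12p70 and 10 ng/mL TGF-β, then kept 2 days in 30 U/mL IL-2 and infected with NL4-3-Luc. Seven days after infection, 10 000 cells/well exposed to compound for 48 h; BriteGlo luminescence read-out.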

[3] = molecular target: Protein kinase C (PKC) (Homo sapiens) (UniProt O94806+P41743+P17252+P05129+Q05655+P05771+Q05513+Q02156+P24723+Q15139+Q04759); assay: Activation of PKC in human Jurkat cells assessed as NF-kappaB reporter gene activation after 24 hrs by FACS analysis; assay type: cell-based
[4] = test system: Human immunodeficiency virus 1; assay: Reactivation of latent HIV1 NL4-3-Luc expression in human naive CD4+ T cells assessed as HIV-1 RNA expression treated 7 days post-infection by RT-qPCR analysis; assay type: functional, organism-based; details: T-cell
[5] = Human immunodeficiency virus 1, NL4-3, T-cell, read-out: EC50

C[C@@H]1CC(O)/C=C/C(O)C(O)CC(=O)Cc2c(Cl)c(O)cc(O)c2C(=O)O1 (stereo not given in full)
EC50 ([1]; t-cell): Not Active | Activity ([2]; T-cell): inactive

C[C@@H]1CC(O)C2C=CC(CC(=O)Cc3c(Cl)c(O)cc(O)c3C(=O)O1)O2 (stereo not given in full)
EC50 ([1]; t-cell): Not Active | Activity ([2]; T-cell): inactive

C[C@@H]1C[C@@H](O)[C@@H](O)/C=C\C=C\C(=O)Cc2c(Cl)c(O)cc(O)c2C(=O)O1
EC50 [1, 5]: 24.9 µM | Activity [2]: 25%

CCC(=O)CCCCC[C@@H]1NC(=O)[C@H]2CCCCN2C(=O)[C@H]([C@@H](C)CC)NC(=O)[C@H](Cc2cn(OC)c3ccccc23)NC1=O [APICIDIN]
EC50 [1, 5]: 0.3 µM | Activity [2]: 100%

C[C@H]1C[C@H]2O[C@@H]2C[C@H](O)/C=C/C(=O)Cc2c(Cl)c(O)cc(O)c2C(=O)O1 [POCHONIN B]
EC50 [1, 5]: 39.6 µM | Activity [2]: 98%

C[C@H]1C[C@H](O)C(Cl)/C=C\C=C\C(=O)Cc2c(Cl)c(O)cc(O)c2C(=O)O1 (stereo not given in full) [POCHONIN C]
EC50 [1, 5]: 6.3 µM | Activity [2]: 92%

C[C@@H]1C[C@@H](O)/C=C\[C@H](O)CCC(=O)Cc2c(Cl)c(O)cc(O)c2C(=O)O1 [POCHONIN N]
EC50 ([1]; t-cell): Not Active | Activity ([2]; T-cell): inactive

O=C(NCCSSCCNC(=O)/C(Cc1ccc(O)c(Br)c1)=N/O)/C(Cc1ccc(O)c(Br)c1)=N/O [PSAMMAPLIN A]
EC50 [1, 5]: 0.2 µM | Activity [2]: 100%

C[C@@H]1C[C@H]2O[C@@H]2/C=C\C=C\C(=O)Cc2c(Cl)c(O)cc(O)c2C(=O)O1 [RADICICOL]
EC50 [1, 5]: 9.1 µM | Activity [3]: inactive | Activity [4]: Active | Activity [2]: 98%
